Wee1 degr inh: Wee1 degradation inhibitors, primary screen, cell-based, HeLa, Wee1K328M-luciferase, luminescence. AID 1321, 2008. HeLa Luc-Wee1K328M stability; 100% = proteasome inhibitor MG132 effect. 1.2% of 220,000 active. Wee1-like protein kinase (Homo sapiens), P30291. reporter increase, % at 5 µM;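 active = activation above the mean of all tested compounds plus 3 SD, set per screening run, cut at about 8.8% in these data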;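 also: cells exposed to compound for 20 h before luminescence read; 0% = DMSO alone and 100% = MG132 at 30 µM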
APP 5'UTR act: activators of APP 5'UTR luciferase reporter, primary screen, SH-SY5Y cells. SH-SY5Y APP 5'UTR luciferase reporter, luminescence; zero percent = DMSO vehicle wells. activation, % at 2 µM. 1% of 190,000 active. AID 1276, 2008;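 active = activation above a set limit, based on mean plus 3 SD of controls, cut at about 140% in these data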
NF-kB expr up: activators of NF-kB expression in neurons, primary screen, cell-based, HTS; human neuronal cells, NF-kB reporter expression; hits give high values; fold change at 12.5 µM; 1.6% of 190,000 active; AID 1239, 2008; in the data active = fold change above about 3.3
MDM2 E3 inh: MDM2-luciferase reporter signal enhancers, primary screen, MDM2 E3 ligase inhibitor project, cell-based, luminescence, 1536-well. E3 ubiquitin-protein ligase Mdm2 (Homo sapiens), Q00987. cell-based MDM2 ubiquitination luciferase reporter, 2 h; 0 = plate control, 100 = twice control, blank-subtracted. signal enhancement, % at 5 µM. 0.11% of 210,000 active;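 active = signal enhancement of 30% or more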;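 also: luminescence tracks abundance of the self-degrading MDM2-luciferase fusion protein; higher signal means inhibition of MDM2 E3 ligase activity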
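Assay system: stable mammalian line carrying autodegrading MDM2–luciferase fusion reporter; Input: 2000 cells in each well; Compound dosing: single-point 5 µM; Schedule: 2 h compound exposure at 37 °C; Signal: SteadyLite luciferase luminescence after 15 min room-temperature reagent incubation; Evaluation: % luminescence enhancement versus blank-corrected plate control mean; Benchmarks: plate controls and plate blanks.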
p97 ATPase inh: inhibitors of human p97 ATPase, primary screen, biochemical; 0.42% of 220,000 active; recombinant p97 ATPase, Kinase-Glo ATP luminescence, 3 h; inhibition, % at 8 µM; Transitional endoplasmic reticulum ATPase (Homo sapiens), P55072; in the data active = inhibition above about 15%;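 also: 0% = DMSO vehicle and 100% = wells lacking enzyme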
STAT1 act: STAT1 signaling activators, primary screen, cell-based, HTS, luciferase reporter | 2.6% of 200,000 active | NIH 3T3 STAT1-luciferase reporter, IFN-gamma, luminescence; 100% = IFN-gamma alone, no compound | activation (% of control), % at 5.5 µM;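 active = activation above the screen-wide mean activation plus 3 SD, cut at about 130% in these data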;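 also: raw ratio to IFN-gamma control signal so 100% means no change and 0% no light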
Active calls of the source: *; nt = not tested or not shown. Most compounds without a hit are left out; they make up all but 4.6% or so of the library.

SMILES	Wee1 degr inh	APP 5'UTR act	NF-kB expr up	MDM2 E3 inh	p97 ATPase inh	STAT1 act
CN(C)c1ccc(/C=C2\C(=O)N(c3ccc([N+](=O)[O-])cc3)N=C2N2CCOCC2)cc1	0.2	12.1	nt	nt	23.3*	107.2
CCOc1ccc(N2C(=O)C(CC(=O)Nc3ccccc3)N(Cc3ccccn3)C2=S)cc1 (stereo not drawn)	4.4	0.4	0.85	-5.0	5.2	127.5
Fc1ccc(NCc2cn3ccccc3n2)cc1	-1.9	36.1	2.17	22.7	-7.4	135.2*
CC(C)CC(=O)Nc1ccc(C(=O)Nc2cccc(O)c2)cc1	-3.4	68.5	1.97	-16.5	3.9	131.5*
Cc1noc(C)c1CCC(=O)N1CCCC(CCC(=O)NCc2ccc(F)c(F)c2)C1 (stereo not drawn)	1.4	7.5	1.05	-1.2	0.9	97.0
CCCCCCc1cc2cc(C(=O)OCC)c(=O)oc2cc1O	9.9*	nt	nt	-14.5	-2.8	nt
O=[N+]([O-])c1cc(S(=O)(=O)NC2=NCCCCC2)ccc1NCC1CCCCC1	-2.9	2.4	0.75	-6.1	-3.9	89.2
Cc1cccc(NC(=O)c2csnn2)n1	1.2	-17.9	13.2*	0.4	3.5	101.5
CCc1nc2ccc(C(=O)O)cc2nc1CC	-2.2	53.4	6.07*	-5.9	4.7	101.7
O=C(NC(Cc1c[nH]c2ccccc12)C(=O)NCc1ccc(F)cc1)OCc1ccccc1 (stereo not drawn)	-1.0	8.5	0.97	-1.7	6.0	107.4
CC(=O)Nc1ccc(NC(=O)CCCCCN2C(=O)c3ccccc3C2=O)cc1	0.0	16.9	0.97	-9.7	3.7	98.5
CCNS(=O)(=O)c1ccc(NC(=O)c2cccnc2)cc1	-0.3	-6.1	0.95	-15.9	1.8	99.5
CCN(CC)CCn1nc2c3c(cccc3c1=O)-c1ccccc1-2	-1.2	-67.7	1.33	-15.6	-5.7	230.0*
C/C(N)=N\S(=O)(=O)c1ccc(Cl)cc1	-0.3	-2.5	1.3	-33.7	3.3	99.4
OC(C#CCN1CCCC1)(c1ccccc1)c1cccnc1 (stereo not drawn)	10.1*	-7.9	nt	nt	7.4	nt
CCC[n+]1cn(/C(C(=S)Nc2cccc(Cl)c2C)=C(/[O-])c2ccc(OC)c(OC)c2)c2ccccc21	-0.5	-11.2	0.99	-6.2	6.4	99.7
N/C(=N\OC(=O)c1cccc(Cl)c1)c1ccccn1	-1.7	166.3*	5.26*	-49.9	-17.8	76.7
Nc1nn(-c2cccc(F)n2)cc1-c1ccccc1	1.8	213.2*	9.91*	-38.2	-5.0	115.4
Oc1ccccc1-c1cc(-c2ccc3c(c2)OCCO3)n[nH]1	3.0	210.7*	8.94*	-14.9	1.0	111.0
COc1ccc(-c2nc(-c3ccccc3OC)no2)cc1OC	3.4	31.2	1.23	4.9	-6.5	131.7*
Cc1cc(=O)n2cccc(O)c2n1	2.4	1.4	1.07	1.0	-0.4	103.4
CCOC(=O)N1CCN(CC(=O)Nc2cc(OC)c(OC)cc2C#N)CC1	0.2	4.0	0.88	-20.2	-3.1	87.9
CCOC(=O)c1sc(=NC(=O)c2cccc(C)c2)n(C)c1C	4.2	161.9*	3.49*	-26.5	0.1	142.5*
CCOC(=O)N1CCN(C(=O)CCSc2ccc(C)cc2)CC1	-1.2	22.5	1.3	-8.0	4.7	105.3
c1nnc(-c2ccc3c(c2)OCO3)o1	5.4	16.1	1.24	-0.6	-1.2	104.4
CN1CCN(C(=S)Nc2cc([N+](=O)[O-])ccc2Cl)CC1	-0.6	-0.3	1.09	30.9*	0.6	102.8
